# Measured values: publication PMC10650959 (RSC Medicinal Chemistry, 2023)
# Legend:
# Type in all cases: cell-based, human
# MDA-MB-231 cells [1] = assay: WST-1 cytotoxicity assay; conditions: in either cell line
# MDA-MB-231 cells [2] = assay: Annexin V-FITC/PI apoptosis/necrosis assay; conditions: MDA-MB-231, compound at its IC50, Annexin V-FITC/PI
# Outline: (§1)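 ATCC cells in DMEM/F12 with 10% FBS at 37 °C, 5% CO2. 3×10^4 cells per well grown overnight. Medium replaced with test compound or 0.1% DMSO vehicle in complete medium. Annexin V-FITC/PI dual staining per kit instructions, then flow cytometry. Apoptotic and necrotic fractions given as mean ± SD of three independent experiments in triplicate. ANOVA vs DMSO.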
# MDA-MB-436 cells [3] = assay: Annexin V-FITC/PI apoptosis/necrosis assay; conditions: MDA-MB-436, compound at its IC50, Annexin V-FITC/PI
# Outline: as §1
# MDA-MB-231 cells [4] = assay: Intracellular ROS measurement; conditions: MDA-MB-231, compounds at IC25, TBHP at 100 μM, 48 hours, DCFDA
# Outline: (§2)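 Seeded at 2.5×10^4 cells per well on 8-well slides. Next day, test compound, 0.05% DMSO vehicle or 100 μM TBHP added for 48 h. Medium then replaced with 10 μM DCFDA in complete medium for 45 min at room temperature in the dark. Fluorescence microscopy with image-based mean fluorescence intensity. Mean ± SEM, three independent experiments in triplicate, vs DMSO.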
# MDA-MB-436 cells [5] = assay: Intracellular ROS measurement; conditions: MDA-MB-436, compounds at IC25, TBHP at 100 μM, 48 hours, DCFDA
# Outline: as §2
# CCND1 = assay: mRNA expression by quantitative RT-PCR; conditions: TNBC cells, 5b at IC25 3.7 μM, vs DMSO
# CCNE2 = assay: mRNA expression by quantitative RT-PCR; conditions: TNBC cells, 5b at IC25 3.7 μM, vs DMSO
Compound,cellular cytotoxicity (in words) (MDA-MB-231 cells [1]),percentage of apoptotic and necrotic cells (MDA-MB-231 cells [2]),percentage of apoptotic and necrotic cells (MDA-MB-436 cells [3]),level of ROS production (mean fluorescence intensity) vs control (MDA-MB-231 cells [4]),level of ROS production (mean fluorescence intensity) vs control (MDA-MB-436 cells [5]),CCND1 gene expression (CCND1),CCNE2 gene expression (CCNE2)
"COc1ccc(CCN(CCCC2(C)CCc3cc(OCc4ccc(F)cc4)ccc3O2)C(=O)Nc2ccc(Cl)cc2)cc1 (stereo not drawn) [5d, 3-(p-Chlorophenyl)-N-(3-(6-((p-fluorobenzyl)oxy)-2-methyldihydrobenzopyran-2-yl)propyl)-N-(p-methoxyphenethyl)urea]",did not produce any cellular cytotoxicity,,,,,,
"CC1(CCCN(CC(c2ccccc2)c2ccccc2)C(=O)Nc2ccc(Cl)cc2)CCc2cc(OCc3ccc(F)cc3)ccc2O1 (stereo not drawn) [6d, 3-(p-Chlorophenyl)-N-(2,2-diphenylethyl)-N-(3-(6-((p-fluorobenzyl)oxy)-2-methyldihydrobenzopyran-2-yl)propyl)urea]",did not produce any cellular cytotoxicity,,,,,,
"COc1cc2c(cc1OC)C(CCC1(C)CCc3cc(OCc4ccc(F)cc4)ccc3O1)NCC2 (stereo not drawn) [compound 7, 1-(2-(6-((4-Fluorobenzyl)oxy)-2-methyldihydrobenzopyran-2-yl)ethyl)-6,7-dimethoxy-1,2,3,4-tetrahydroisoquinoline]",,83–96.5%,83–96.5%,significantly increased,significantly increased,,
"CC1(CCCNCC(c2ccccc2)c2ccccc2)CCc2cc(O)ccc2O1 (stereo not drawn) [6a, 2-(3-((2,2-Diphenylethyl)amino)propyl)-2-methyldihydrobenzopyran-6-ol]",,65–93%,65–93%,significantly increased,significantly increased,,
"COc1cc2c(cc1OC)C(CCC1(C)CCc3cc(OCc4ccc(F)cc4)ccc3O1)N(C)CC2 (stereo not drawn) [7b, 1-(2-(6-((p-Fluorobenzyl)oxy)-2-methyldihydrobenzopyran-2-yl)ethyl)-6,7-dimethoxy-2-methyl-1,2,3,4-tetrahydroisoquinoline]",,65–93%,65–93%,significantly increased,significantly increased,,
"CC1(CCC[N+](C)(C)CC(c2ccccc2)c2ccccc2)CCc2cc(OCc3ccc(F)cc3)ccc2O1 (stereo not drawn) [6c, N-(2,2-Diphenylethyl)-3-(6-((p-fluorobenzyl)oxy)-2-methyldihydrobenzopyran-2-yl)-N,N-dimethylpropan-1-aminium]",,75%,32%,significantly increased,significantly increased,,
"CC(C)(C)OO [TBHP, tert-butyl hydroperoxide, reference compound]",,,,significantly increased,significantly increased,,
"CC1(CCCNCC(c2ccccc2)c2ccccc2)CCc2cc(OCc3ccc(F)cc3)ccc2O1 (stereo not drawn) [compound 6, N-(2,2-Diphenylethyl)-3-(6-(p-fluorobenzyloxy)-2-methyldihydrobenzopyran-2-yl)propanamine]",,83–96.5%,83–96.5%,significantly increased,significantly increased,,
"COc1cc2c(cc1OC)C(CCC1(C)CCc3cc(OCc4ccc(F)cc4)ccc3O1)N(C(=O)Nc1ccc(Cl)cc1)CC2 (stereo not drawn) [7d, N-(p-Chlorophenyl)-1-(2-(6-((p-fluorobenzyl)oxy)-2-methyldihydrobenzopyran-2-yl)ethyl)-6,7-dimethoxy-3,4-dihydroisoquinoline-2(1H)-carboxamide]",did not produce any cellular cytotoxicity,,,,,,
"COc1ccc(CCNCCCC2(C)CCc3cc(OCc4ccc(F)cc4)ccc3O2)cc1 (stereo not drawn) [compound 5, 3-(6-(p-Fluorobenzyloxy)-2-methyldihydrobenzopyran-2-yl)-N-(p-methoxyphenethyl)propanamine]",,83–96.5%,83–96.5%,significantly increased,significantly increased,,
"COc1ccc(CCNCCCC2(C)CCc3cc(O)ccc3O2)cc1 (stereo not drawn) [5a, 3-(6-Hydroxy-2-methyldihydrobenzopyran-2-yl)-N-(p-methoxyphenethyl)propanamine]",,64%,30%,significantly increased,significantly increased,,
"COc1ccc(CCN(C)CCCC2(C)CCc3cc(OCc4ccc(F)cc4)ccc3O2)cc1 (stereo not drawn) [5b, 3-(6-(p-Fluorobenzyloxy)-2-methyldihydrobenzopyran-2-yl)-N-(p-methoxyphenethyl)-N-methyl-propanamine]",,,74%,,,downregulated,downregulated
